One series concerns LDLR. Briefly: Aβ-induced soluble LDLR in HBMEC media upon MMP9 inhibition. Particulars: Aβ(1-42) 2μM plus inhibitor 1μM, 48 hours at 37°C, ELISA, n = 3. Format: cell-based, human. In general terms: An ELISA detects its analyte on a solid surface through an enzyme-linked reagent.
Series [1] deals with in vitro model of the BBB (HBMEC monolayer). Briefly: Paracellular marker. Particulars: each SB-3CT concentration (0.1, 0.5, 1, 5, 10μM), data not shown. In kind it is cell-based, human. Put shortly:
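HBMEC were seeded at 100,000 cells/cm² on fibronectin-coated (4 µg/cm²) 0.4 µm-pore inserts (0.3 cm²) to form a polarized monolayer. Inserts holding test compound were exposed to wells with 10 kD lucifer yellow dextran at 37 °C. Basolateral was sampled at time 0 and apical at 0, 30 and 60 min (basolateral-to-apical). Apparent permeability = 1/AC0 × dQ/dt, compared with control.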

The test system of a further series is apoE-TR mice. Briefly: Mouse Aβ BBB clearance model: human Aβ. Format: in vivo. Particulars: SB-3CT 25 mg/kg i.p., plasma human Aβ(1-42) ELISA, n = 4.
For a further series, the system named is LRP1. Briefly: Aβ-induced soluble LRP1 in HBMEC media upon MMP9 inhibition. Particulars: Aβ(1-42) 2μM plus inhibitor 1μM, 48 hours at 37°C, ELISA, n = 3. Format: cell-based, human.
Another series has as its system HBMEC. Briefly: LDH cytotoxicity assay in HBMEC extracellular media. Particulars: 48 hours at 37°C, data not shown. In kind it is cell-based, human.

With `CNC(=O)[C@@H](NC(=O)[C@H](CC(C)C)[C@H](O)C(=O)NO)C(C)(C)C` [marimastat], the “reduction of soluble LDLR levels compared to Aβ alone” value with LDLR was “approximately 40%”.
For the molecule `O=S(=O)(CC1CS1)c1ccc(Oc2ccccc2)cc1` (stereo not shown) [SB-3CT], the “BBB monolayer integrity: movement of 10kDa lucifer yellow dextran vs control” value in series [1] is given as “no difference”. The “reduction of soluble LDLR levels compared to Aβ alone” value in the series with LDLR is “approximately 40%”. In addition, the “extent of Aβ BBB elimination in SB-3CT-treated apoE4-TR mice versus apoE3-TR animals” value with apoE-TR mice is recorded as “the same as that observed in the apoE3-TR animals”. Further, the “decrease of soluble LRP1 levels compared to Aβ alone” value in the series with LRP1 is reported as “approximately 40%”.
For the molecule “Aβ(1-42): unlabeled human beta-amyloid (1-42) peptide, purchased from Invitrogen, used in monomeric form”, the LDH release result in the series with HBMEC (20μM Aβ) is “significant increase in LDH release”. For the same molecule, the “cellular toxicity (LDH cytotoxicity assay)” value in the series with HBMEC (Aβ concentrations 0 to 2μM) is “no cellular toxicity was observed”.

Values taken from PMC6842100 (Molecular neurobiology, 2019).
